Measured values reported in ChEMBL document CHEMBL4373713, “Effect of 1-Deoxynojirimycin Isolated from Mulberry Leaves on Glucose Metabolism and Gut Microbiota in a Streptozotocin-Induced Diabetic Mouse Model” (J Nat Prod, 2019).
Calls of active or inactive are those of the source.

Columns and labels:
Mus musculus [1] = assay: Antidiabetic activity in STZ-induced Kunming mouse model of diabetes assessed as reduction in TG level at 31.25 to 125 m/kg, po administered QD administered via gavage for 4 weeks; type: functional, organism-based
How it was run: (§1)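 STZ/high-fat-diet diabetic Kunming mice (n=10/group) were gavaged daily for 28 days at 31.25–125 mg/kg. After an overnight fast, orbital-sinus blood was taken and plasma was spun at 1000g, 4 °C. TC, TG and HDL-C were measured by kit. LDL-C was calculated by Friedewald: TC − (HDL-C + TG/2.2), with TG below 4.5 mmol/L. Data are mean ± SD, Duncan's test.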

Mus musculus [2] = assay: Antidiabetic activity in STZ-induced Kunming mouse model of diabetes assessed as decrease in Bacteroidales S24-7 level in feces at 62.5 to 125 mg/kg, po administered QD administered via gavage for 4 weeks by 16S rDNA based DNA sequencing analysis; type: functional, organism-based
Mus musculus [3] = assay: Antidiabetic activity in po dosed STZ-induced Kunming mouse model of diabetes assessed as increase in IR phosphorylation at (Tyr 999 residues) expression in liver administered QD administered via gavage for 4 weeks by Western blot analysis; type: functional, organism-based
How it was run: (§2)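 Livers from diabetic mice after 28 days of daily gavage (31.25–125 mg/kg) were homogenized and spun at 14 000g, 4 °C. Proteins were run on 10% SDS-PAGE and transferred to PVDF, then blocked in 5% milk for 1 h. Primary antibodies (GK, PK, PFK, PCB, PEPCK, FBPase, G-6-Pase, p-IR Tyr999, p-IRS-1 Ser307) were applied for 1 h at 25 °C, followed by HRP anti-rabbit IgG and ECL detection. Mean ± SD, Duncan's test.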

Mus musculus [4] = assay: Antidiabetic activity in STZ-induced Kunming mouse model of diabetes assessed as increase in Bifidobacterium level in feces at 31.25 to 125 mg/kg, po administered QD administered via gavage for 4 weeks by 16S rDNA based Illumina sequencing method; type: functional, organism-based
Mus musculus [5] = assay: Antidiabetic activity in STZ-induced Kunming mouse model of diabetes assessed as reduction in serum glucose level 125 mg/kg, po administered QD administered via gavage for 4 weeks and measured 4 weeks during compound dosing; type: functional, organism-based
How it was run: (§3)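 Fasting serum glucose was taken from the tail tip on days 0, 7, 14, 21 and 28 in STZ (35 mg/kg i.p.)/high-fat-diet Kunming mice. Mice were gavaged once daily at 31.25, 62.5 or 125 mg/kg in 0.5 mL, n=10 per group.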

Mus musculus [6] = assay: Antidiabetic activity in po dosed STZ-induced Kunming mouse model of diabetes assessed as increase in Firmicutes level in feces administered QD administered via gavage for 4 weeks by 16S rDNA based Illumina sequencing method; type: functional, organism-based
Mus musculus [7] = assay: Antidiabetic activity in STZ-induced Kunming mouse model of diabetes assessed as increase in PFK expression level in liver at 125 m/kg, po administered QD administered via gavage for 4 weeks by Western blot analysis; type: functional, organism-based; how it was run: as §2
Mus musculus [8] = assay: Antidiabetic activity in STZ-induced Kunming mouse model of diabetes assessed as decrease in Prevo-tellaceae UCG-001 level in feces at 62.5 to 125 mg/kg, po administered QD administered via gavage for 4 weeks by 16S rDNA based DNA sequencing analysis; type: functional, organism-based
Mus musculus [9] = assay: Antidiabetic activity in po dosed STZ-induced Kunming mouse model of diabetes assessed as reduction in fasting serum insulin level administered QD administered via gavage for 4 weeks; type: functional, organism-based
How it was run: (§4)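 Fasting serum insulin was measured by commercial kit on plasma from orbital-sinus blood taken after an overnight fast at day 28. HOMA-IR was derived to assess insulin sensitivity. Diabetic mice were gavaged daily at 31.25–125 mg/kg. Mean ± SD, Duncan's test.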

Mus musculus [10] = assay: Antidiabetic activity in STZ-induced Kunming mouse model of diabetes assessed as increase in Alistipes level in feces at 31.25 to 125 mg/kg, po administered QD administered via gavage for 4 weeks by 16S rDNA based DNA sequencing analysis; type: functional, organism-based
Mus musculus [11] = assay: Antidiabetic activity in STZ-induced diabetic Kunming mouse assessed as increase in body weight gain at 62.5 to 125 mg/kg, po QD administered via gavage for 4 weeks and measured every 3 days for 28 day
Mus musculus [12] = assay: Antidiabetic activity in STZ-induced Kunming mouse model of diabetes assessed as decrease in LDL-C level at 62.5 to 125 m/kg, po administered QD administered via gavage for 4 weeks; type: functional, organism-based; how it was run: as §1
Mus musculus [13] = assay: Antidiabetic activity in po dosed STZ-induced Kunming mouse model of diabetes assessed as reduction in fasting serum glucose level administered QD administered via gavage for 4 weeks and measured 2 weeks during compound dosing; type: functional, organism-based; how it was run: as §3
Mus musculus [14] = assay: Antidiabetic activity in STZ-induced Kunming mouse model of diabetes assessed as increase in Lactococcus level in feces at 31.25 to 125 mg/kg, po administered QD administered via gavage for 4 weeks by 16S rDNA based DNA sequencing analysis; type: functional, organism-based
Mus musculus [15] = assay: Antidiabetic activity in STZ-induced Kunming mouse model of diabetes assessed as down regulation of fructose-1-6-phosphatase expression level in liver at 31.25 to 125 m/kg, po administered QD administered via gavage for 4 weeks by Western blot analysis; type: functional, organism-based; how it was run: as §2
Mus musculus [16] = assay: Antidiabetic activity in STZ-induced Kunming mouse model of diabetes assessed as increase in Lactobacillus level in feces at 31.25 to 125 mg/kg, po administered QD administered via gavage for 4 weeks by 16S rDNA based Illumina sequencing method; type: functional, organism-based
Mus musculus [17] = assay: Antidiabetic activity in po dosed STZ-induced Kunming mouse model of diabetes assessed as reduction in HOMA-IR index level administered QD administered via gavage for 4 weeks; type: functional, organism-based; how it was run: as §4
Mus musculus [18] = assay: Antidiabetic activity in po dosed STZ-induced Kunming mouse model of diabetes assessed as reduction in ALT activity administered QD administered via gavage for 4 weeks; type: functional, organism-based
How it was run: (§5)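 Diabetic mice (high-fat diet plus STZ 35 mg/kg i.p.) were dosed by gavage once daily for 28 days at 31.25–125 mg/kg. After an overnight fast at endpoint, liver and plasma were collected. ALT, hepatic glycogen and pyruvic acid were measured with commercial kits.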

Mus musculus [19] = assay: Antidiabetic activity in STZ-induced Kunming mouse model of diabetes assessed as decrease in Weis-sella level in feces at 31.25 to 125 mg/kg, po administered QD administered via gavage for 4 weeks by 16S rDNA based DNA sequencing analysis; type: functional, organism-based
Mus musculus [20] = assay: Antidiabetic activity in STZ-induced Kunming mouse model of diabetes assessed as decrease in pyruvic acid level at 31.25 to 125 m/kg, po administered QD administered via gavage for 4 weeks; type: functional, organism-based; how it was run: as §5
Mus musculus [21] = assay: Antidiabetic activity in STZ-induced Kunming mouse model of diabetes assessed as decrease in Ruminococcus level in feces at 31.25 to 125 mg/kg, po administered QD administered via gavage for 4 weeks by 16S rDNA based DNA sequencing analysis; type: functional, organism-based

Measured: Activity

OC[C@H]1NC[C@H](O)[C@@H](O)[C@@H]1O
active: Mus musculus [1] | Mus musculus [2] | Mus musculus [3] Dose-dependent effect | Mus musculus [4] | Mus musculus [5] | Mus musculus [6] Dose-dependent effect | Mus musculus [7] | Mus musculus [8] | Mus musculus [9] Dose-dependent effect | Mus musculus [10] | Mus musculus [11] | Mus musculus [12] | Mus musculus [13] Dose-dependent effect | Mus musculus [15] | Mus musculus [16] | Mus musculus [17] Dose-dependent effect | Mus musculus [18] Dose-dependent effect | Mus musculus [19] | Mus musculus [20] | Mus musculus [21]
inactive: Mus musculus [14]
